Activity calls are given as the source filed them. No cut-off for these calls is given here.
What was measured:
[1] = system: HCC1806; assay: Synergistic cytotoxicity against human HCC1806 cells assessed as reduction in cell viability at ED50 in presence of BPTES by MTS assay; type: functional
Method in brief: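 HCC1806 breast carcinoma cells seeded at 3000 cells/well and co-treated with the inhibitor and BPTES; viability read by MTS. […] Three independent experiments.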

[2] = AUC (0 to infinity) in Sprague-Dawley rat at 2 mg/kg, iv by HPLC-MS analysis; type: ADME, organism-based; set-up: dose 2 mg/kg, route intravenous, time infinity; settings: in vivo
Method in brief: (§1)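 Male rats (330−380 g, 9−10 weeks old), jugular-vein cannulated 1 day before dosing, n = 3. Dosed iv in DMA/PEG400 (20%/80%, v/v) or po in 1% CMC/0.5% Tween-80. Blood (100 μL) drawn at 0, 2 min, 5 min (iv only), 15 and 30 min, and 1, 2, 4, 6, 8 and 24 h. Plasma measured by LC-MS/MS; parameters from noncompartmental analysis.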

[3] = system: ASPC1; assay: Antitumor activity against human Aspc-1 cells xenografted in Balb/cAnN.Cg-Foxn1nu/CrlNarl mouse assessed as tumor growth inhibition at 25 mg/kg, ip once daily administered for 5 days followed by 2 days without dosing for 68 days relative to control; type: functional; settings: read-out: TGI
Method in brief: (§2)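 Male nude mice (7−8 weeks, 18−22 g) received 4.5 × 10^6 AsPC-1 cells sc in the right flank, in HBSS mixed 1:1 with Matrigel. Mice were randomized once mean tumor reached ~100 mm3 (day 1). Dosing was ip once daily, 5 days on/2 days off, with 2% DMSO/PBS as vehicle. Tumors were measured twice weekly, V = ab²/2. %TGI = [1 − ((Tt − T0)/(Ct − C0))] × 100 from median volumes; Student's t test.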

[4] = Terminal half life in Sprague-Dawley rat at 2 mg/kg, iv by HPLC-MS analysis; type: ADME, organism-based; settings: in vivo, read-out: beta t1/2 (converted); method in brief: as §1
[5] = Total clearance in Sprague-Dawley rat at 2 mg/kg, iv by HPLC-MS analysis; type: ADME, organism-based; settings: in vivo
Method in brief: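 Male rats (330−380 g, 9−10 weeks old), jugular-vein cannulated 1 day before dosing, n = 3. Dosed iv in DMA/PEG400 (20%/80%, v/v) or po in 1% CMC/0.5% Tween-80. Plasma measured by LC-MS/MS; parameters from noncompartmental analysis.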

[6] = system: Mus musculus; assay: Toxicity in BALB/CAnN.Cg-Foxn1nu/CrlNarl mouse xenografted with human Aspc-1 cells assessed as loss in body weight at 25 to50 mg/kg, ip once daily administered for 5 days followed by 2 days without dosing for 68 days relative to control; type: organism-based, BALB/C; settings: in vivo, 1632 h
[7] = target: T1, Glutaminase liver isoform, mitochondrial (Homo sapiens) (UniProt Q9UI32); assay: Inhibition of human GLS2 in GLS1 deficient human Aspc-1 cells assessed as decrease in cellular glutamate production after 4 hrs by amplex red glutamic acid assay
T1 sequence (whole entry): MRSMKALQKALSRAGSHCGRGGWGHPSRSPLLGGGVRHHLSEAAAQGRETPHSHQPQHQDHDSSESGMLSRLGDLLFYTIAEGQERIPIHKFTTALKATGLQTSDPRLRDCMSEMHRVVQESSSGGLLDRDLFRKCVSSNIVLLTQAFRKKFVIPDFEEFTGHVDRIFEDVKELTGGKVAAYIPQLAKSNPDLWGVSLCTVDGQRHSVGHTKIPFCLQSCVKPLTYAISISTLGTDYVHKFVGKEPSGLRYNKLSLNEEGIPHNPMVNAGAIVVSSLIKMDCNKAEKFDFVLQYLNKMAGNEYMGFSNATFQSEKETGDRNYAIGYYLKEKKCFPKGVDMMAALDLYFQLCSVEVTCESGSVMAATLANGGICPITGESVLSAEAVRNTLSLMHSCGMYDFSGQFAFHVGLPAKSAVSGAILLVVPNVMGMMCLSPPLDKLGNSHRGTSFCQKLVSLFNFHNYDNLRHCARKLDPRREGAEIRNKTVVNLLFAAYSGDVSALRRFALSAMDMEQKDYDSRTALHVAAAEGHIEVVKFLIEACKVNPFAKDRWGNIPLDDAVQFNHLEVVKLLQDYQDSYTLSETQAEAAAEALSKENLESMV
Method in brief: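 GLS-knockout AsPC-1 cells made with GLS-KO ZFN mRNA, single-cell cloned, and grown in glutamine-free RPMI 1640 with 10% FBS. Cells seeded at 30 000/well and grown 24 h at 37 °C. Treated 4 h with 1% DMSO vehicle or 3.13−100 μM inhibitor, washed with PBS, and lysed in NP-40 buffer (4 °C, 20 min). Lysate glutamate measured by Amplex Red. Three independent experiments in duplicate.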

[8] = Volume of distribution at steady state in Sprague-Dawley rat at 2 mg/kg, iv by HPLC-MS analysis; type: ADME, organism-based; settings: in vivo, read-out: Vdss
Method in brief: (§3)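 Male rats (330−380 g, 9−10 weeks old), quarantined 1 week, jugular-vein cannula implanted 1 day before dosing; n = 3. Single iv dose in DMA/PEG400 (20%/80%, v/v). Blood (100 μL) was drawn via cannula at 0, 2, 5, 15, 30 min and 1, 2, 4, 6, 8, 24 h and kept on ice. Plasma was analysed by HPLC−MS/MS. Vss came from noncompartmental analysis.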

[9] = target: Glutaminase 1/2 (Homo sapiens) (UniProt O94925+Q9UI32); settings: 3.13 to 100 uM
[10] = system: Mus musculus; assay: Toxicity in BALB/CAnN.Cg-Foxn1nu/CrlNarl mouse xenografted with human Aspc-1 cells assessed as overt toxicity at 25 to 50 mg/kg, ip once daily administered for 5 days followed by 2 days without dosing for 68 days; type: organism-based, BALB/C; settings: in vivo
[11] = system: Mus musculus; assay: Toxicity in BALB/CAnN.Cg-Foxn1nu/CrlNarl mouse xenografted with human Aspc-1 cells assessed as loss in body weight at 25 mg/kg, ip once daily administered for 5 days followed by 2 days without dosing for 43 days relative to control; type: organism-based, BALB/C; settings: in vivo
[12] = AUC (0 to infinity) in Sprague-Dawley rat at 0.1 mg/kg, iv by HPLC-MS analysis; type: ADME, organism-based; set-up: dose 0.1 mg/kg, time infinity, route intravenous; settings: in vivo; method in brief: as §1
[13] = system: Mus musculus; assay: Toxicity in BALB/CAnN.Cg-Foxn1nu/CrlNarl mouse xenografted with human Aspc-1 cells assessed as overt toxicity at 25 to 50 mg/kg, ip once daily administered for 5 days followed by 2 days without dosing for 43 days; type: organism-based, BALB/C; settings: in vivo
[14] = Cmax in Sprague-Dawley rat at 1 mg/kg, po by HPLC-MS analysis; type: ADME, organism-based; set-up: dose 1 mg/kg, route oral; settings: in vivo; method in brief: as §1
[15] = system: Mus musculus; assay: Toxicity in BALB/CAnN.Cg-Foxn1nu/CrlNarl mouse xenografted with human Aspc-1 cells assessed as loss in body weight at 50 mg/kg, ip once daily administered for 5 days followed by 2 days without dosing for 43 days relative to control; type: organism-based, BALB/C; settings: in vivo
[16] = Volume of distribution at steady state in Sprague-Dawley rat at 0.1 mg/kg, iv by HPLC-MS analysis; type: ADME, organism-based; settings: in vivo, read-out: Vdss; method in brief: as §3
[17] = Oral bioavailability in Sprague-Dawley rat at 1 mg/kg by HPLC-MS analysis; type: ADME, organism-based; settings: in vivo; method in brief: as §1
[18] = system: ASPC1; assay: Antitumor activity against human Aspc-1 cells xenografted in Balb/cAnN.Cg-Foxn1nu/CrlNarl mouse assessed as tumor growth inhibition at 25 mg/kg, ip once daily administered for 5 days followed by 2 days without dosing for 43 days relative to control; type: functional; settings: read-out: TGI; method in brief: as §2

Chain of Glutaminase 1/2 (Homo sapiens) (O94925 whole entry, looked up, one chain of several): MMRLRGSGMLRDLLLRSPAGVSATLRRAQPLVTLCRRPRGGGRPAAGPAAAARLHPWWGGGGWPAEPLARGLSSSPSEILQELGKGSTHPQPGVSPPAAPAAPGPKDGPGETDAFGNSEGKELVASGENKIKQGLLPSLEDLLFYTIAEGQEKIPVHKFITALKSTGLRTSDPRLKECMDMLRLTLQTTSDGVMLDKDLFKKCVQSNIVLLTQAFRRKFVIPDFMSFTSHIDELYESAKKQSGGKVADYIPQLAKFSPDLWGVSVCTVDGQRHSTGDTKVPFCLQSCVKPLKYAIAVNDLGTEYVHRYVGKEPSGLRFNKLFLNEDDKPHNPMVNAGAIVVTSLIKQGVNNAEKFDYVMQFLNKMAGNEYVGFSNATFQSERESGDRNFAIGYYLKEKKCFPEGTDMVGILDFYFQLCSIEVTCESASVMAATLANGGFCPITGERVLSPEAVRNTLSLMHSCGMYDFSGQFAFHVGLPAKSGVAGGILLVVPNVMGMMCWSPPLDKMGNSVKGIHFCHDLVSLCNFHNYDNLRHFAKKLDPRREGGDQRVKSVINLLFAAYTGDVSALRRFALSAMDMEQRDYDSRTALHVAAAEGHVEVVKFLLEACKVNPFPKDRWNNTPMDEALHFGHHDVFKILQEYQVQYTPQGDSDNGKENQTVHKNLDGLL

Row | AUC(0-inf) [2] | half-life [4] | clearance [5] | inhibition [7] | Vd [8] | inhibition [9] | AUC(0-inf) [12] | Cmax [14] | Vd [16] | bioavailability [17] | Compound | CI [1] | inhibition in vivo at 25 mg/kg [3] | Activity [6] | Activity [10] | Activity [11] | Activity [13] | Activity [15] | inhibition in vivo at 25 mg/kg [18]
1 | 43600 ng·h/mL | 5 h | 0.9 mL/min/kg | Dose-dependent effect | 0.1 L/kg | Active |  |  |  |  | O=C1NC(=O)/C(=C/c2ccc(-c3ccc(-n4c(-c5cccs5)cc(/C=C5\SC(=O)NC5=O)c4-c4cccs4)cc3)cc2)S1 | 0.13 - 0.14 | 2.3% | > 10% | Non-Toxic |  |  |  | 
2 |  |  |  |  |  |  | 3410 ng·h/mL | 16.6 ng/mL | 0.4 L/kg | 1% | Cc1cc(/C=C2\SC(=O)NC2=O)c(C)n1-c1ccc(-c2ccc(/C=C3\SC(=O)NC3=O)cc2)cc1 |  |  |  |  | > 10% | Non-Toxic | > 10% | 60%

Source: ChEMBL document CHEMBL4011632, “Design, Synthesis, and Evaluation of Thiazolidine-2,4-dione Derivatives as a Novel Class of Glutaminase Inhibitors” (J Med Chem, 2017)
